# Compounds with a hit are over-represented: about 1.3% of the library has one in this group of screens.
# Tb MetRS inh: T. brucei MetRS inhibitors, primary screen, biochemical, luminescence; methionyl-tRNA synthetase (Trypanosoma brucei brucei); purified T. brucei MetRS, ATP depletion, Kinase-Glo luminescence; inhibition, % at 11.9 µM; 360,000 tested, 0.4% active; AID 624268, 2012;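 active means inhibition above a per-plate cutoff of the control wells' mean inhibition plus 3 SD, cut at about 5.5% in these data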;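 further: 0% = DMSO wells median and 100% = median of wells with control inhibitor compound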
#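 Test system: purified T. brucei MetRS enzyme. Also added: ATP, methionine and E. coli bulk tRNA substrates. Compound: 11.9 µM single point. Schedule: 15 min enzyme-compound preincubation, 2 h reaction, 10 min detection, 25 °C. Signal: luciferase luminescence of residual ATP, Kinase-Glo. Evaluation: percent inhibition versus plate control medians. Controls: DMSO wells, low control.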
# HCV core dimer: inhibitors of HCV core protein dimerization, primary screen, biochemical, TR-FRET, high-throughput | TR-FRET GST/Flag-core106 dimerization, 1536-well | inhibition, % at 5 µM | 300,000 tested, 0.33% active;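 active means inhibition above the mean of all tested compounds plus 3 SD, set per screening campaign, cut at about 45% in these data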
#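 assay system = GST-tagged and Flag-tagged HCV core protein residues 1-106 | controls = unlabelled core106 and no-GST-core106 wells | incubation = compound-protein-antibody incubation 4 h at 22.5 °C | probe or stimulus = Eu donor and XL665 acceptor anti-tag antibodies | read-out = % inhibition based on acceptor/donor emission ratio | signal = TR-FRET 671 and 617 nm emission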
# Hep lipid drop: inhibitors of hepatocyte lipid droplet formation, primary screen, imaging, high-throughput imaging, BODIPY stain; AML12 mouse hepatocytes, oleate lipid droplets; inhibition, % at 6.5 µM; 240,000 tested, 0.4% active;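 active means lipid droplet intensity inhibited by at least 50%, with more than 500 cells counted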
#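 Assay system: AML12 hepatocytes (mouse); Probe or stimulus: oleic acid at 100 µM to induce lipid droplet formation; Dosing: compound at 6.5 µM only; Schedule: compound with oleate, overnight; Detection: fluorescence imaging, 20x objective, two fields per well; Measure: % inhibition of lipid droplet signal.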
# NS3 helicase inh: inhibitors of HCV NS3 helicase, primary screen, biochemical, Cy5 molecular beacon fluorescence. 290,000 tested, 0.56% active. Hepatitis C virus NS3 helicase. inhibition, % at 10.9 µM. NS3 helicase DNA unwinding;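 active means inhibition above the mean of all tested compounds plus 3 SD, set per campaign, cut at about 35% in these data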;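 further: 0% = DMSO wells and 100% = thioflavine S control wells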
#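 Test system: hepatitis C virus NS3 helicase domain fragment enzyme. Also added: annealed dual-labelled DNA beacon duplex, ATP-started. Timing: 60 min unwinding reaction at 25 °C after ATP addition. Technique: Cy5 fluorescence. Measure: % inhibition of unwinding.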
# NS3 hel confirm: HCV NS3 helicase inhibitors, retest, confirmation, biochemical, Cy5 molecular beacon fluorescence, triplicate. shares compounds with NS3 helicase inh. NS3 helicase DNA unwinding. inhibition, % at 10.9 µM. 1,600 tested, 31% active;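 active means inhibition above the mean of all tested compounds plus 3 SD, cutoff set per campaign, cut at about 36% in these data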
# FID counter trip: compounds displacing fluorescent DNA intercalator, artefact control for HCV NS3 helicase inhibitor project, biochemical, FID fluorescence, triplicate; shares compounds with NS3 helicase inh; DNA fluorescent intercalator displacement; inhibition, % at 7.9 µM; 1,600 tested, 4% active; AID 1945, 2009; in the data active means inhibition above about 37%;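 further: 0% = vehicle and 100% = reference compound; higher means more displacement of ethidium bromide from the DNA hairpin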
# FID counter DR: compounds displacing fluorescent intercalator from DNA, dose response, counter-screen for HCV NS3 helicase inhibitor project, biochemical, fluorescence. IC50, µM. 120 tested, under 10 active. fluorescent intercalator displacement from DNA. shares compounds with NS3 helicase inh; call rule not given here
# Starred values were filed as active, the others as inactive; . = no result shown.
SMILES,Tb MetRS inh,HCV core dimer,Hep lipid drop,NS3 helicase inh,NS3 hel confirm,FID counter trip,others
CC1(C(=O)Nc2ccc3c(c2)OCCO3)CCN1C(=O)Cc1ccc(-c2ccccc2)cc1 (stereo not drawn),0,.,.,.,.,.,
CCOc1ccc(NCc2cc3cc(OC)ccc3[nH]c2=O)cc1,0,-6,-63,43*,12,-6,
CCOc1ccc(C(=O)Nc2cc(NC(=O)c3ccc(OCC)c(Cl)c3)cc(C(=O)O)c2)cc1Cl,0,.,1,17,.,.,
CC(CCC(=O)O)C1CCC2C3CCC4C[C@H](O)CCC4(C)C3CC(=O)C12C (stereo partly drawn),-1,-1,7,40*,-21,-13,
CCOc1cc(/C=C2\SC(=Nc3ccc(CC)cc3)NC2=O)ccc1OCC(=O)O,1,17,8,46*,69*,7,
Cc1ccc2c(c1)NC(C(C)(C)C)CO2 (stereo not drawn),0,-3,.,85*,-2,15,
O=C(COc1ncnc2scc(-c3ccc(F)cc3)c12)NCc1ccco1,-2,17,12,3,.,.,
O=C(COC(=O)c1ccccc1SCC(=O)N1CCCC1)Nc1ccccc1,0,-22,4,38*,-11,-17,
COc1ccc(NC(=O)COc2cccc3c2CCN(Cc2cccnc2)C3=O)c(OC)c1,0,10,-4,-11,.,.,
CN=c1scc(-c2cccs2)n1/N=C/c1ccc(O)c(O)c1O,-2,7,18,54*,-8,13,
O=C1CSC(=S)N1/N=C/c1ccc(Cl)c([N+](=O)[O-])c1,.,65*,-1,44*,51*,8,
CC(C)(C)C(=O)C1=C(O)C(=O)N(Cc2ccccc2)C1c1ccccc1Cl (stereo not drawn),0,8,-7,38*,15,-13,
CC(CC(=O)O)CC(=O)Nc1cc(C(F)(F)F)cc(C(F)(F)F)c1 (stereo not drawn),-1,-1,1,45*,5,5,
CCOC(=O)c1c(-c2ccccc2)csc1N1C(=O)Nc2ccccc2N1O,-1,8,12,47*,72*,-12,
O=C(COC(=O)/C=C/c1ccco1)Nc1cccc([N+](=O)[O-])c1,-2,-1,5,38*,-18,-5,
Nc1nc2n(n1)C(c1ccco1)CC(c1ccc(Cl)cc1)N2 (stereo not drawn),1,-2,.,-2,.,.,
O=C(c1c[nH]c2ccccc12)N1CCN(Cc2ccccc2)CC1,1,-18,.,13,.,.,
CCOC(=O)C(C(C)=O)c1c(Br)c(O)c(O)c2c(C(=O)c3ccc(C)cc3)coc12 (stereo not drawn),0,40,.,38*,-3,16,
COc1ccc(S(=O)(=O)CC(=O)c2cc3cc(Br)ccc3oc2=O)cc1,1,0,-24,10,.,.,
CCCc1cc(=O)[nH]c(SCC(=O)Nc2sccc2C#N)n1,0,.,.,.,.,.,
COc1ccc(C(=O)Nc2oc(-c3ccccc3)c(-c3ccccc3)c2C#N)cc1OC,0,18,-1,-3,.,.,
COc1ccc(C2c3[nH]c4ccccc4c3CCN2C(=O)c2ccc(=O)n(C)n2)c(F)c1 (stereo not drawn),1,-1,4,-3,.,.,
CCCN(CC#CC(O)(c1ccccc1)c1cccnc1)CCC (stereo not drawn),0,-3,-10,45*,-10,4,
Cn1c(N)nc(N)c(NC=O)c1=O,-1,.,.,.,.,.,
COc1ccc(-c2nn(-c3ccccc3)cc2C(=O)Nc2cccc(C(=O)O)c2)cc1[N+](=O)[O-],0,17,-4,6,.,.,
SMILES,Tb MetRS inh,HCV core dimer,Hep lipid drop,NS3 helicase inh,NS3 hel confirm,FID counter trip,others
CCc1c(C)c2cc(Cl)c(O)c(CN(CC)CC)c2oc1=O,1,1,-1,49*,-12,1,
Cc1cccc(N2C(=O)C(O)=C(C(=O)c3cccs3)C2c2ccc(F)cc2)n1 (stereo not drawn),0,-7,-3,13,.,.,
Cc1ccc(Nc2cc(C)nn2-c2nc(C)cc(=O)[nH]2)cc1,-2,-4,.,39*,-3,-30,
COc1ccc(Sc2ccc(/C=C3\C(=O)NN(c4ccccc4)C3=O)o2)cc1,0,24,3,47*,60*,17,
O=C(COC(=O)c1cc(-c2ccco2)nc2ccccc12)NCc1ccc2c(c1)OCO2,0,36,5,41*,86*,54*,
Nc1c(C(=O)Nc2ccc(Br)cc2)sc2nc(-c3ccco3)ccc12,0,34,.,69*,28,5,
CC(C)N=c1scc(-c2ccco2)n1/N=C/c1ccc(O)c(O)c1,-1,-2,.,19,.,.,
C=CCNC(=O)CSc1nnc(-c2ccc(S(=O)(=O)N3CCCC3)cc2)n1C,0,-10,.,47*,-14,5,
Cc1ccc(NC(=O)COC(=O)C2CC3C=CC2C3)cc1S(=O)(=O)N1CCCCC1 (stereo not drawn),0,6,-1,62*,-3,-20,
COc1ccc(N2C(=O)/C(=C\c3ccco3)N=C2SCC(=O)NC(C)(C)C)cc1Cl,0,19,-2,7,.,.,
O=S1(=O)NC2c3ccccc3CC2O1 (stereo not drawn),0,10,4,40*,-13,1,
COC(=O)c1nc[nH]c1[N+](=O)[O-],0,.,.,.,.,.,
CCCOc1ccc(/C(O)=C2\C(=O)C(=O)N(c3ccccn3)C2c2ccccc2F)cc1C (stereo not drawn),-1,4,10,47*,94*,-31,FID counter DR=>79
C#CCOc1ccc(/C=C2/C(=O)N(c3cccc(C(=O)O)c3)N=C2C)cc1OC,0,7,-2,40*,8,12,
C#CCOc1c(Cl)cc(/C=C2/C(=O)ON=C2C)cc1OCC,0,2,.,57*,71*,16,
CCc1nnc(NC(=O)c2cc(-c3ccccn3)nc3ccccc23)s1,0,1,5,-2,.,.,
CC(C)(C)NC(=O)NC(=O)CSc1cccc(C(F)(F)F)c1,0,1,-8,37*,-10,7,
COCCn1c(C)cc(C(=O)COC(=O)c2cccc(O)c2)c1C,-1,3,-8,-1,.,.,
O=C(CC1SC(=O)N(c2ccccc2)C1=O)Nc1cccc2ccccc12 (stereo not drawn),2,5,-11,46*,-4,-2,
CCc1ccc(OCC(=O)N/N=C/c2cc([N+](=O)[O-])ccc2N2CCCCCC2)cc1,1,26,-41,-9,.,.,
CC1CC/C(=C\c2ccc3c(c2)OCO3)C(=O)/C1=C/c1ccc2c(c1)OCO2 (stereo not drawn),0,9,.,38*,-8,1,

# Assay outcomes deposited in PubChem BioAssay by several laboratories.
